Assay results published in ChEMBL document CHEMBL1687750, “Nonclinical pharmacokinetics of oseltamivir and oseltamivir carboxylate in the central nervous system” (Antimicrob Agents Chemother, 2009).

Legend:
Plasma [1] = assay: Terminal half life in perfused Sprague-Dawley rat plasma assessed as active metabolite oseltamivir carboxylate level at 30 mg/kg, iv; type: ADME, organism-based; set-up: dose 30 mg/kg, route intravenous; conditions: in vivo
Procedure, shortened: (§1)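 Nonfasted Sprague-Dawley rats given 30 mg/kg i.v. in 0.9% NaCl pH 4.0 by tail vein over 20–30 s. Terminal sampling under isoflurane at 5 min, 0.25, 0.5, 1, 2, 4 and 8 h (4–5 rats/time): plasma, CSF, and brain homogenate, with or without saline perfusion. LC-MS/MS. t1/2, Vss and ratios from noncompartmental analysis of pooled composite concentrations.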

Brain [2] = assay: AUC (0 to 8 hrs) after iv dose in non-perfused Sprague-Dawley rat brain assessed as active metabolite oseltamivir carboxylate level at 30 mg/kg; conditions: in vivo
Cerebrospinal fluid = assay: Cmax in non-perfused Sprague-Dawley rat cerebrospinal fluid assessed as active metabolite oseltamivir carboxylate level at 30 mg/kg, iv; type: ADME, organism-based; set-up: dose 30 mg/kg, route intravenous; conditions: in vivo, BLD = below limit of detection
Procedure, shortened: (§2)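 Nonfasted adult rats received 30 mg/kg in aqueous 0.9% NaCl (pH 4.0) by slow tail-vein injection over 20–30 s. Groups were sampled at 5 min and 0.25, 0.5, 1, 2, 4 and 8 h, with 4–5 rats per time point, under terminal isoflurane. Blood was taken by heart puncture and CSF from the cisterna magna. Brains were homogenized either unperfused or after transcardial saline perfusion. Samples were assayed by LC-MS/MS, and pooled composite data were analyzed noncompartmentally.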

Rattus norvegicus = assay: Volume of distribution at steady state in Sprague-Dawley rat assessed as active metabolite oseltamivir carboxylate level at 30 mg/kg, iv; type: ADME, organism-based; set-up: dose 30 mg/kg, route intravenous; conditions: in vivo; procedure, shortened: as §1
[3] = Cmax in non-perfused Sprague-Dawley rat brain at 30 mg/kg, iv after 0.25 hrs; type: ADME, organism-based; set-up: dose 30 mg/kg, route intravenous; procedure, shortened: as §2
[4] = AUC ratio in brain to plasma in non-perfused Sprague-Dawley rat at 30 mg/kg, iv; type: ADME, organism-based; set-up: dose 30 mg/kg, route intravenous; conditions: brain and plasma, read-out: Ratio AUC; procedure, shortened: as §2
Plasma [5] = assay: Cmax in non-perfused Sprague-Dawley rat plasma assessed as active metabolite oseltamivir carboxylate level at 30 mg/kg, iv; type: ADME, organism-based; set-up: dose 30 mg/kg, route intravenous; conditions: in vivo; procedure, shortened: as §2
[6] = Cmax ratio in cerebrospinal fluid to plasma in perfused Sprague-Dawley rat at 30 mg/kg, iv; type: ADME, organism-based, CSF/Plasma; set-up: dose 30 mg/kg, route intravenous; conditions: cerebrospinal fluid and plasma; procedure, shortened: as §2
[7] = Cmax in perfused Sprague-Dawley rat brain at 30 mg/kg, iv after 0.25 hrs; type: ADME, organism-based; set-up: dose 30 mg/kg, route intravenous; procedure, shortened: as §2
Brain [8] = assay: Cmax in perfused Sprague-Dawley rat brain assessed as active metabolite oseltamivir carboxylate level at 30 mg/kg, iv; type: ADME, organism-based; set-up: dose 30 mg/kg, route intravenous; conditions: in vivo; procedure, shortened: as §2
[9] = Cmax ratio in brain to plasma in perfused Sprague-Dawley rat at 30 mg/kg, iv; type: ADME, organism-based; set-up: dose 30 mg/kg, route intravenous; conditions: brain and plasma; procedure, shortened: as §2
Plasma [10] = assay: AUC (0 to 8 hrs) after iv dose in perfused Sprague-Dawley rat plasma assessed as active metabolite oseltamivir carboxylate level at 30 mg/kg; conditions: in vivo
[11] = Prodrug conversion in 7 days old female rat brain S9 fractions assessed as oseltamivir carboxylate generation rate assessed per mg of protein per min; type: ADME, tissue-based
Procedure, shortened: (§3)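 S9 from brain or liver (rat S9 made by homogenizing tissue in ~4 ml Tris-sucrose buffer per g, supernatant after 9,000 × g at 10°C; pooled human brain and liver S9 also used), protein by bicinchoninic acid assay. Oseltamivir: triplicate, 10 μM 14C-oseltamivir final, 1.0 mg S9 protein, 100 mM Tris-HCl pH 7.4, 30 min at 37°C, quenched with TCA-acetonitrile.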

[12] = Prodrug conversion in 7 days old male rat liver S9 fractions assessed as paranitrophenol generation rate assessed per mg of protein per min; type: ADME, subcellular, S9 fraction
[13] = Volume of distribution at steady state in Sprague-Dawley rat at 30 mg/kg, iv; type: ADME, organism-based; set-up: dose 30 mg/kg, route intravenous; conditions: in vivo, read-out: Vdss
Procedure, shortened: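 Nonfasted adult Sprague-Dawley rats received a single 30 mg/kg i.v. bolus in 0.9% NaCl (pH 4.0), injected slowly into the tail vein over 20–30 s. Plasma was sampled by cardiac puncture under isoflurane at 5 min and 0.25, 0.5, 1, 2, 4 and 8 h, with 4–5 rats per time point. Samples were assayed by LC-MS/MS. Vss was estimated by noncompartmental analysis of pooled composite data.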

[14] = Prodrug conversion in 42 days old male rat brain S9 fractions assessed as paranitrophenol generation rate assessed per mg of protein per min; type: ADME, tissue-based
Procedure, shortened: (§4)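 Control esterase activity was measured by incubating 100 µM p-nitrophenyl acetate (final) with 0.05 mg rat brain or liver S9 protein in 1.5 ml Tris-HCl pH 7.4 for 1 min at 37°C. Reactions were quenched with acetonitrile, and product was quantified by HPLC-UV against external standards. The no-protein blank rate was subtracted, and rate was expressed per mg protein per min.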

LLC-PK1 [15] = assay: Permeability from basolateral to apical side of pig LLC-PK1 cells over expressing human MDR1; type: ADME, cell-based, Sus scrofa
Procedure, shortened: (§5)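 P-gp-transfected LLC-PK1 monolayers received [14C]oseltamivir (0.1–10 mM) plus Lucifer yellow on the apical or basolateral donor side, with or without 1 µM elacridar. Incubation was at 37°C under 5% CO2. The acceptor side was sampled at 0.5–3 h and counted by scintillation. Pe was taken from the 3 h point, without correction for marker flux. Three inserts were used per condition and averaged.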

[16] = Prodrug conversion in 42 days old female rat brain S9 fractions assessed as oseltamivir carboxylate generation rate assessed per mg of protein per min; type: ADME, tissue-based
Procedure, shortened: (§6)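 Rat brain or liver S9 (9,000 × g supernatant; 1.0 mg protein) was incubated in triplicate with 10 µM 14C-oseltamivir (final) in 100 mM Tris-HCl pH 7.4 for 30 min at 37°C. Reactions were quenched with TCA-acetonitrile, and the fraction converted to OC was measured by radioflow HPLC with fractionation. Rate was calculated as (pmol/ml substrate × fraction hydrolyzed)/(mg protein/ml × time), minus the no-protein background.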

[17] = Prodrug conversion in 42 days old female rat liver S9 fractions assessed as conversion of oseltamivir to oseltamivir carboxylate; type: ADME, subcellular, S9 fraction; procedure, shortened: as §6
[18] = Prodrug conversion in 7 days old male rat brain S9 fractions assessed as conversion of oseltamivir to oseltamivir carboxylate; type: ADME, tissue-based; procedure, shortened: as §3
[19] = Prodrug conversion in 42 days old male rat liver S9 fractions assessed as oseltamivir carboxylate generation rate assessed per mg of protein per min; type: ADME, subcellular, S9 fraction; procedure, shortened: as §6
[20] = AUC (0 to infinity) ratio in brain to plasma in non-perfused Sprague-Dawley rat at 30 mg/kg, iv; type: ADME, organism-based; set-up: dose 30 mg/kg, route intravenous; conditions: brain and plasma, read-out: Ratio AUC; procedure, shortened: as §2
LLC-PK1 [21] = assay: Permeability from apical to basolateral side of pig LLC-PK1 cells over expressing human MDR1; type: ADME, cell-based, Sus scrofa; procedure, shortened: as §5
[22] = Prodrug conversion in commercial liver S9 fractions assessed as paranitrophenol generation rate assessed per mg of protein per min; type: ADME, subcellular, Liver S9 fraction
[23] = Prodrug conversion in human liver S9 fractions assessed as conversion of oseltamivir to oseltamivir carboxylate; type: ADME, subcellular, S9 fraction; procedure, shortened: as §3
[24] = Prodrug conversion in 42 days old male rat liver S9 fractions assessed as paranitrophenol generation rate assessed per mg of protein per min; type: ADME, subcellular, S9 fraction; procedure, shortened: as §4
[25] = Prodrug conversion in 42 days old female rat liver S9 fractions assessed as oseltamivir carboxylate generation rate assessed per mg of protein per min; type: ADME, subcellular, S9 fraction; procedure, shortened: as §6
MDR1 (P-gp, ABCB1) = MDR1 (P-gp, ABCB1) (Homo sapiens, UniProt P08183); assay: Activity of human MDR1-mediated permeability from apical to basolateral side in pig LLC-PK1 cells in presence of P-gp inhibitor elacridar; type: cell-based; conditions: LLC-PK1, with elacridar (concentration not stated), read-out: permeability; procedure, shortened: as §5
Chain of MDR1 (P-gp, ABCB1) (P08183 whole entry): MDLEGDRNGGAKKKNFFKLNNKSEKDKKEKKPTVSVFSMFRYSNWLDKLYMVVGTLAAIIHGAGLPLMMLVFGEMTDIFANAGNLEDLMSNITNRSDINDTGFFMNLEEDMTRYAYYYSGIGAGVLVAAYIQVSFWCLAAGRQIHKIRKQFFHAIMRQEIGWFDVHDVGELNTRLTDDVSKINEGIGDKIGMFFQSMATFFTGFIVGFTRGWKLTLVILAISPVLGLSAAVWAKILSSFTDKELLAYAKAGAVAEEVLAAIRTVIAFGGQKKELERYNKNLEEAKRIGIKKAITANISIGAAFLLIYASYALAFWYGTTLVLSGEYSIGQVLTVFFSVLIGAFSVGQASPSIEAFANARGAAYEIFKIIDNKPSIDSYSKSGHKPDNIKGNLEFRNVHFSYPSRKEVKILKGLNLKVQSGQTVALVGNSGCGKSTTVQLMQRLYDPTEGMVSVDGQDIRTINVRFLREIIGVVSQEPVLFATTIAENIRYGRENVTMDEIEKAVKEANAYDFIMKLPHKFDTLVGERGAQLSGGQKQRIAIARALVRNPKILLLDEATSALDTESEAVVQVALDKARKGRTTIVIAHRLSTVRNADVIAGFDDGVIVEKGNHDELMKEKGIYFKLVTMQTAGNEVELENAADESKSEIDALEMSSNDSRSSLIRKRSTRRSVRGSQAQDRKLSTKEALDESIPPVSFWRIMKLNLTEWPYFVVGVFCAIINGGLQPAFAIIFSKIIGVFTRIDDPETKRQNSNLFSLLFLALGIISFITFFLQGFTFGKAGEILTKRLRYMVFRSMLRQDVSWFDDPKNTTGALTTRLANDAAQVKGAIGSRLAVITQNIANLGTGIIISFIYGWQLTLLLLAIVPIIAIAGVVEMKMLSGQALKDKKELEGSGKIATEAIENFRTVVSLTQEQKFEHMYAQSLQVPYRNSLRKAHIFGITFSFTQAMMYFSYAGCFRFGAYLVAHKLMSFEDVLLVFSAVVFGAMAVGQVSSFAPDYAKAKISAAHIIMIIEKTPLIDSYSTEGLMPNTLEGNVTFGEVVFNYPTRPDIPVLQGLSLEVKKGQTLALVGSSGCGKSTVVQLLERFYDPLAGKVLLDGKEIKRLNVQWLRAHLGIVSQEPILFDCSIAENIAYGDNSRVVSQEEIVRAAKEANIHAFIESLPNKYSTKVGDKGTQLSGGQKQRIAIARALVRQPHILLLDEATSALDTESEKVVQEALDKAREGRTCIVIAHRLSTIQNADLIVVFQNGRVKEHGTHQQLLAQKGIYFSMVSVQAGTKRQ

With `CCC(CC)O[C@@H]1C=C(C(=O)O)C[C@H](N)[C@H]1NC(C)=O` [OSELTAMIVIR CARBOXYLATE] the “beta t1/2” value (Plasma [1]) was 1.71 h, the AUC (Brain [2]) was 145 and the Cmax (Cerebrospinal fluid) was “BLD”. For the same compound, the Vdss (Rattus norvegicus) was 0.8 L/kg, the Cmax [3] was 164 ng/g and the Kp [4] was 0.01. It also gave a Cmax (Plasma [5]) of 6880 ng/mL, a Kp [6] of 0.003 and a Cmax [7] of 75.5 ng/g. The Cmax (Brain [8]) was 75.5 ng/g, the Kp [9] was 0.01 and the AUC (Plasma [10]) was 12800.
For `CCOC(=O)C1=C[C@@H](OC(CC)CC)[C@H](NC(C)=O)[C@@H](N)C1` [OSELTAMIVIR], the Activity [11] was < 0.2 pmol/s, the Activity [12] was 467 nmol and the Vd [13] was 3 L/kg. For the same compound, the Activity [14] was 112 nmol, the Papp (LLC-PK1 [15]) was 1.01 ×10⁻⁶ cm/s and the Activity [16] was 0.6 pmol/min/mg. For the same compound, the Activity [17] was 0.41%, the Activity [18] was < 0.06% and the Activity [19] was 2.11 pmol/s. For the same compound, the Kp [20] was 0.24, the Papp (LLC-PK1 [21]) was 1.01 ×10⁻⁶ cm/s and the Activity [22] was 482 nmol. The Activity [23] was 3.57%, the Activity [24] was 1446 nmol and the Activity [25] was 1.37 pmol/s. The Papp A→B (MDR1 (P-gp, ABCB1)) was 3.89 ×10⁻⁶ cm/s.
